Measured values from ChEMBL document CHEMBL4680154, “The optimization of xanthine derivatives leading to HBK001 hydrochloride as a potent dual ligand targeting DPP-IV and GPR119” (Eur J Med Chem, 2020).
Converted amounts (≈) assume the structure as drawn.

Tests used:
[1] = system: Vero; test: Cytotoxicity against African green monkey Vero cells incubated for 48 hrs by MTT assay; conditions: Chlorocebus sabaeus
[2] = Oral bioavailability in Sprague-Dawley rat at 30 mg/kg; type: ADME, organism-based; conditions: in vivo
In short: (§1)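 Male SD rats (180–200 g), three per route, dosed as free base content. Oral formulation in 0.5% carboxymethyl cellulose; intravenous formulation in normal saline. Sampling at 5, 15, 30 min and 1, 1.5, 2, 4, 6, 8, 12, 24 h; plasma kept at -80 °C. Non-compartmental parameters; F = (AUCpo×dose iv)/(AUCiv×dose po).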

[3] = AUC(0 to t) in ICR mouse plasma at 20 mg/kg, po measured up to 24 hrs; type: ADME, organism-based; set-up: route oral, dose 20 mg/kg, time <=24
In short: (§2)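 Male ICR mice (26–27 g), three per route. Oral dose given as a 2 mg/mL suspension in 0.5% carboxymethyl cellulose; intravenous dose as 0.4 mg/mL in 30% SBECD with 1 mol/L HCl. Blood taken at 5, 15, 30 min and 1, 2, 4, 7, 24 h; plasma stored at -80 °C. Non-compartmental analysis; F = (AUCpo×dose iv)/(AUCiv×dose po).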

[4] = Cmax in ICR mouse plasma at 2 mg/kg, iv measured up to 24 hrs; type: ADME, organism-based; set-up: route intravenous, dose 2 mg/kg, time <=24; in short: as §2
[5] = AUC(0 to t) in Sprague-Dawley rat plasma at 30 mg/kg, po measured up to 24 hrs; type: ADME, organism-based; set-up: route oral, dose 30 mg/kg, time <=24; in short: as §1
[6] = Mean residence time (0 to infinity) in Sprague-Dawley rat at 30 mg/kg, po measured up to 24 hrs; type: ADME, organism-based; conditions: in vivo; in short: as §1
[7] = AUC(0 to t) in ICR mouse plasma at 2 mg/kg, iv measured up to 24 hrs; type: ADME, organism-based; set-up: route intravenous, dose 2 mg/kg, time <=24; in short: as §2
[8] = Elimination half life in ICR mouse plasma at 2 mg/kg, iv measured up to 24 hrs; type: ADME, organism-based; conditions: read-out: beta t1/2 (converted); in short: as §2
[9] = Mean residence time (0 to infinity) in ICR mouse at 2 mg/kg, iv measured up to 24 hrs; type: ADME, organism-based; conditions: in vivo; in short: as §2
[10] = Tmax in ICR mouse plasma at 20 mg/kg, po measured up to 24 hrs; type: ADME, organism-based; in short: as §2
[11] = Mean residence time (0 to infinity) in ICR mouse at 20 mg/kg, po measured up to 24 hrs; type: ADME, organism-based; conditions: in vivo; in short: as §2
[12] = Tmax in Sprague-Dawley rat plasma at 30 mg/kg, po measured up to 24 hrs; type: ADME, organism-based; in short: as §1
[13] = Elimination half life in ICR mouse plasma at 20 mg/kg, po measured up to 24 hrs; type: ADME, organism-based; conditions: read-out: beta t1/2 (converted); in short: as §2
[14] = Elimination half-life in Sprague-Dawley rat plasma at 30 mg/kg, po measured up to 24 hrs; type: ADME, organism-based; conditions: read-out: beta t1/2 (converted); in short: as §1
[15] = target: DPP8/9 (Homo sapiens, UniProt Q6V1X1+Q86TI2); test: Inhibition of recombinant human DPP8/9 expressed in Rosetta cells at 10 uM using Gly-Pro-p-nitroanilide as substrate incubated for 1 hr relative to control; conditions: probe Gly-Pro-p-nitroanilide
[16] = AUC(0 to infinity) in Sprague-Dawley rat plasma at 30 mg/kg, po measured up to 24 hrs; type: ADME, organism-based; set-up: route oral, dose 30 mg/kg, time <=24; in short: as §1
[17] = Metabolic stability in Sprague-Dawley rat hepatocytes assessed as parent compound remaining incubated for 30 mins by LC-MS/MS analysis; type: ADME, cell-based, Hepatocyte; conditions: read-out: Stabilty
In short: (§3)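 Hepatocytes from male ICR/CD-1 mice, male Sprague-Dawley rats, or mixed human donors. Parent compound measured after 30 min incubation and normalised to the time-zero concentration.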

[18] = Cmax in ICR mouse plasma at 20 mg/kg, po measured up to 24 hrs; type: ADME, organism-based; set-up: route oral, dose 20 mg/kg, time <=24; in short: as §2
[19] = Cmax in Sprague-Dawley rat plasma at 30 mg/kg, po measured up to 24 hrs; type: ADME, organism-based; set-up: route oral, dose 30 mg/kg, time <=24; in short: as §1
[20] = target: T1, Glucose-dependent insulinotropic receptor (Homo sapiens, UniProt Q8TDV5); test: Agonist activity at CREB-LBD and Gal4-DBD fused recombinant human GPR119 expressed in HEK293 cells by firefly luciferase assay; type: functional, cell-based
T1 sequence (Q8TDV5 whole entry): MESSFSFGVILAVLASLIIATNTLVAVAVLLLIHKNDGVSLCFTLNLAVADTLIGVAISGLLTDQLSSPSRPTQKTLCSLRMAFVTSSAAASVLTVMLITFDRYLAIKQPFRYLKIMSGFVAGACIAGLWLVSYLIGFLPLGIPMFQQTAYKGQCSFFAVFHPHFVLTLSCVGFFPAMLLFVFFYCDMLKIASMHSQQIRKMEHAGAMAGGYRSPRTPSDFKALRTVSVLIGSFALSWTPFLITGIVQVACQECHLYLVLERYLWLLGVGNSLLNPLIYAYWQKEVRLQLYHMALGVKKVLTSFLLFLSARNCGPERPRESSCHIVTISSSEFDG
In short: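 HEK293 cells transiently transfected with human GPR119, a Gal4-DBD/CREB-LBD fusion and a Gal4 UAS-driven luciferase reporter, then treated with compound (DMSO vehicle). Firefly luciferase luminescence read. Activation fold = compound/vehicle, expressed as percent of the AR231453 activation fold. EC50 obtained by curve fitting.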

[21] = Oral bioavailability in ICR mouse at 20 mg/kg; type: ADME, organism-based; conditions: in vivo; in short: as §2
[22] = AUC(0 to infinity) in ICR mouse plasma at 20 mg/kg, po measured up to 24 hrs; type: ADME, organism-based; set-up: route oral, dose 20 mg/kg, time <=24; in short: as §2
[23] = Metabolic stability in ICR/CD-1 mouse hepatocytes assessed as parent compound remaining incubated for 30 mins by LC-MS/MS analysis; type: ADME, cell-based, Hepatocyte; conditions: read-out: Stabilty; in short: as §3
[24] = Metabolic stability in human hepatocytes assessed as parent compound remaining incubated for 30 mins by LC-MS/MS analysis; type: ADME, cell-based, Hepatocyte; conditions: read-out: Stabilty; in short: as §3
[25] = AUC(0 to infinity) in ICR mouse plasma at 2 mg/kg, iv measured up to 24 hrs; type: ADME, organism-based; set-up: route intravenous, dose 2 mg/kg, time <=24; in short: as §2

## CC#CCn1c(N2CCC[C@@H](N)C2)nc2c1c(=O)n(CCCN1CCN(c3nc(-c4ccccc4)no3)CC1)c(=O)n2C
[1]
  IC50: 46.6 µg/mL (≈ 79.4 µM)
[2]
  bioavailability: 31.8%
[3]
  AUC(0-t) at 24 h: 308 ng·h/mL
[4]
  Cmax: 850 ng/mL
[5]
  AUC(0-t) at 24 h: 468 ng·h/mL
[6]
  MRT inf: 2.11 h
[7]
  AUC(0-t) at 24 h: 257 ng·h/mL
[8]
  half-life: 1.64 h
[9]
  MRT inf: 0.76 h
[10]
  Tmax: 0.42 h
[11]
  MRT inf: 1.22 h
[12]
  Tmax: 1.17 h
[13]
  half-life: 1.06 h
[14]
  half-life: 1.11 h
[15]
  inhibition at 1 h, 10 µM: 0%
[16]
  AUC(0-inf): 502 ng·h/mL
[17]
  remaining at 0.5 h: 23.8%
[18]
  Cmax: 213 ng/mL
[19]
  Cmax: 192 ng/mL
[20]
  EC50: 1400 nM
[21]
  bioavailability: 12.2%
[22]
  AUC(0-inf): 318 ng·h/mL
[23]
  remaining at 0.5 h: 32%
[24]
  remaining at 0.5 h: 101%
[25]
  AUC(0-inf): 261 ng·h/mL
